Rows were chosen to be rich in hits. Some 1.5% of all compounds tested hit in one or more screens of this group.
PPC-1+TRAIL kill: PPC-1 cancer cell killing with TRAIL present. PPC-1 cells + TRAIL, ATPLite viability luminescence. cell killing (% activity), % at 4 µM or 5 µM. 0.41% of 220,000 active;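 active = cell killing above 50% in the first pass at 4 µM, then a duplicate retest at 5 µM averaging 50% or more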
TRAIL sens C8: sensitizes caspase-8 expressing cells to TRAIL; inhibition (viability loss, TRAIL sensitization), % at 10 µM; 1% of 360,000 active; NB7+C8 cells + TRAIL, ATPlite viability luminescence;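 active = compounds causing at least 50% loss of cell viability in the single-dose screen, relative to plate controls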
FLuc inhib CS: counter-screen for luciferase assay inhibitors: firefly luciferase inhibition | inhibition, % at 10 µM | 1.5% of 200,000 active | ATPLite firefly luciferase biochemical luminescence, 10 min;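 active = inhibition above about 50% when tested at 10 µM, limit read from the data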
Target sequence (P08659 whole entry, looked up): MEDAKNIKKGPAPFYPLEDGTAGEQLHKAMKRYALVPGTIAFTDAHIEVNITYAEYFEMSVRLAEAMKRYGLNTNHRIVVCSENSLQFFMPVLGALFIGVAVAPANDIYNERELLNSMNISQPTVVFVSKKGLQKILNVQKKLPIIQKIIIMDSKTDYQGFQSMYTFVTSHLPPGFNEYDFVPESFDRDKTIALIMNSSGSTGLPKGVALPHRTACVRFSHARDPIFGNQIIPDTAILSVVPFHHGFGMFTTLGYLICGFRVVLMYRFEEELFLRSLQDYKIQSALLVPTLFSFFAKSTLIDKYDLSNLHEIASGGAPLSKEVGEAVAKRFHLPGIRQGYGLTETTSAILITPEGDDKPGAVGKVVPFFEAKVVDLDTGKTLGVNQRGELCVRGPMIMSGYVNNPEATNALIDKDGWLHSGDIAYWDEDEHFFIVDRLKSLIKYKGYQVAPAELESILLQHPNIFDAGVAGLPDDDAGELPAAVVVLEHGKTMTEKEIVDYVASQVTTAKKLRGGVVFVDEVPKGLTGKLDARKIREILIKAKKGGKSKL
FLuc act counter: affects firefly luciferase, flagging false hits in luciferase stimulation screens. ATPlite luciferase biochemical, luminescence, 10 min; 0 = ATP-free wells, 1 = DMSO control. AID 1027. activation factor at 10 µM. 200,000 tested, under 10 active. P08659;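 active = luciferase activation factor, scaled between plate controls, of at least 2 with compound at 10 µM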
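Material: Luciferase/luciferin reagent mix; Doses: test compounds dosed from 2 mM stocks in 100% DMSO; Schedule: 10 min incubation after luciferase reagent addition, room temperature; Measured by: luminescence from luciferase reaction; Read-out: luminescence gain marking luciferase activators.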
PPC1 cytotox: PPC-1 cell cytotoxicity | shares compounds with PPC-1+TRAIL kill | PPC-1 viability, ATPlite luminescence, overnight | cytotoxicity, % at 5 µM | 50% of 1,200 active;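 active = reconfirmed compounds whose average cytotoxicity reaches 50% or more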
Hits are given with their value; i = inactive; nt = no result shown.

SMILES	PPC-1+TRAIL kill	TRAIL sens C8	FLuc inhib CS	FLuc act counter	PPC1 cytotox
CCN(CC)c1ccc(N=Cc2ccc(N(CC)CC)cc2O)cc1	i	i	i	i	i
COC(=O)c1ccc2nc(NC(=O)C3CCCCC3)sc2c1	i	i	i	i	nt
COc1ccc(-c2coc3cc(OC)ccc3c2=O)cc1	nt	i	nt	nt	nt
COC(=O)Cc1ccc(NC(=S)N2CCCC(C)C2)cc1 (stereo unspecified)	67.8	i	89.3	i	69.5
CCN(CC)C(=O)c1cccc(NC(=O)C2CCN(C(=O)c3cccs3)CC2)c1	nt	i	nt	nt	nt
COc1ccc(NC(=O)Nc2nc(C(N)Cc3ccc(C(F)(F)F)cc3)cs2)cc1 (stereo unspecified)	nt	i	nt	nt	nt
CCOc1cc(-c2c(C)c(CC)nc(N)c2C#N)ccc1O	i	i	i	i	nt
Cc1cc(C(=O)Nc2ccc(Cl)cc2)c(C)n1-c1ccccc1	82.7	82.7	nt	nt	79.4
COc1ccc(-c2cc3cc(OC)c(OC)cc3cn2)cc1	nt	i	nt	nt	nt
Cn1cc(CCC(=O)NCCCc2ccccc2)c2ccccc21	nt	i	nt	nt	nt
CCOc1cc(C(=O)OCC(=O)c2c[nH]c3ccccc23)ccc1OCC(=O)N1CCOCC1	i	i	i	i	i
CCNC(=O)C1(C)CCN(C(=O)c2ccc(C#N)cc2)C1 (stereo unspecified)	nt	i	nt	nt	nt
COCc1nnc(NC(=O)c2sc3ccccc3c2Cl)s1	i	i	63.3	i	i
CCOc1ccc(NC(=O)c2ccc(NC(=O)c3ccc(NC(N)=O)cc3)cc2)cc1	nt	i	nt	nt	nt
Cc1cn([C@H]2C[C@H](O)[C@@H](/C=C/C(=O)NCCN3CCOCC3)O2)c(=O)[nH]c1=O	nt	i	nt	nt	nt
O=C(Nc1ccccc1)c1cc(C2CCCN(C(=O)c3cccs3)C2)on1 (stereo unspecified)	nt	i	nt	nt	nt
COc1cc(NC(=O)c2ccno2)cc(C(=O)Nc2cccc(C(F)(F)F)c2)c1	i	i	nt	nt	nt
Cc1ccc2oc(-c3cccc(N)c3)nc2c1	55.0	62.6	87.5	i	55.6
CCN=c1scc(-c2ccc(F)cc2)n1/N=C/c1ccccn1	i	i	i	i	nt
Cc1ccc(CNc2ccc3c(c2)ncn3C(C)C)cc1	i	i	nt	nt	nt
CCOC(=O)c1c(S(=O)(=O)NCCCc2ccco2)c(C)n(C)c1C	nt	i	nt	nt	nt
O=C(CSc1nc2nc(-c3cccs3)cc(C(F)(F)F)c2c(=O)[nH]1)C(F)(F)F	nt	i	nt	nt	nt
Fc1cccc2sc(Nc3nc4cc5c(cc4s3)OCO5)nc12	i	i	i	i	nt
COCCn1c(C)cc(C(=O)COC(=O)c2n[nH]c3ccccc23)c1C	82	88	94	i	84
Cc1cccc(C)c1NC(=O)CN(C)C(=O)C1=COCCO1	nt	i	nt	nt	nt
SMILES	PPC-1+TRAIL kill	TRAIL sens C8	FLuc inhib CS	FLuc act counter	PPC1 cytotox
Cc1cc(-n2[nH]c(C)c(C)c2=O)nc(-c2ccccc2O)n1	i	i	i	i	i
C/C(=N\NC(=O)c1c[nH]c2ccccc12)c1ccccn1	i	i	i	i	nt
CN(C)CCCN(C(=O)c1nc2ccccc2s1)c1nc2ccc(F)cc2s1	nt	i	nt	nt	nt
Cc1ccc2nc(-c3ccc(N)cc3)sc2c1	81	83	nt	nt	82
Cc1ccccc1Nc1nc(N)c2ccccc2n1	58.0	63.4	86.8	i	54.0
O=C(N/N=C/c1ccc(OCC(=O)N2CCOCC2)cc1)c1ccccc1Cl	i	i	i	i	nt
COc1ccccc1C(=O)NC(=O)COC(=O)CNC(=O)c1ccc(Cl)cc1Cl	nt	i	nt	nt	nt
CNC[C@@H](CC1CCCCC1)NC[C@H](CC(C)C)NCCc1cccc(C(F)(F)F)c1	nt	92.2	nt	nt	nt
CCC1SC(=Nc2cccc(C)c2)NC1=O (stereo unspecified)	nt	i	nt	nt	nt
O=C(O)C1CCCCC1C(=O)NCCc1ccccc1 (stereo unspecified)	i	i	i	i	i
Cc1ccc(-c2nc3cc(N)ccc3o2)cc1	63.4	69.8	88.8	i	60.8
Cc1nc2cc(Nc3nnc(-c4ccccc4)c4ccccc34)ccc2n1C	71	75	92	i	70
COCCNc1nc(Oc2cccc3ccccc23)c2sccc2n1	nt	i	nt	nt	nt
CCOC(=O)C1=CCN(S(=O)(=O)c2ccc(C)cc2)[C@H]1c1ccccc1Cl	nt	i	nt	nt	nt
CC(=O)c1cccc(NS(=O)(=O)c2ccc(N/C=C\C(=O)c3ccc(C)cc3)cc2)c1	i	i	i	i	nt

Compound activity: PubChem, Sanford-Burnham Center for Chemical Genomics
